# Reference: ChEMBL document CHEMBL1129733, “Aminoacetyl moiety as a potential surrogate for diacylhydrazine group of SC-51089, a potent PGE2 antagonist, and its analogs” (J Med Chem, 1996)
# Columns and labels:
# [1] = species on record: Mus musculus; test: Antinociceptive activity in mouse by using phenylbenzoquinone writing assay.; type: functional
# In short: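 Mice given test compound at an initial screening dose of 30 mg/kg. ED50 determined only for compounds producing a response in seven of ten animals, with 95% confidence limits (p < 0.05).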
# [2] = target: Prostaglandin E2 receptor EP1 (Cavia porcellus); test: PGE-2 (EP1 subtype) antagonistic activity as PGE2-stimulated guinea pig ileum muscle strip assay; conditions: read-out: pA2 (converted)
Kb [2] [nM],SMILES,ED50 [1] [mg/kg]
1580,CCS(=O)(=O)CCC(=O)NNC(=O)N1Cc2ccccc2Oc2ccc(Cl)cc21,7.4
2510,CCS(=O)(=O)CCC(=O)CNC(=O)N1Cc2ccccc2Oc2ccc(Cl)cc21,–
2000,O=C(CCc1ccncc1)NCC(=O)N1Cc2ccccc2Oc2ccc(Cl)cc21,–
2000,CCS(=O)(=O)CCC(=O)NCC(=O)N1Cc2ccccc2Oc2ccc(Cl)cc21,–
–,O=C(CNC(=O)C(F)(F)C(O)c1ccccn1)N1Cc2ccccc2Oc2ccc(Cl)cc21 (stereo not drawn),8.1
63.1,O=C(CCSCc1ccco1)CNC(=O)N1Cc2ccccc2Oc2ccc(Cl)cc21,–
–,O=C(CCSCc1ccco1)NNC(=O)N1Cc2ccccc2Oc2ccc(Cl)cc21,0.9
39.8,O=C(CCSCc1ccco1)NCC(=O)N1Cc2ccccc2Oc2ccc(Cl)cc21,–

SMILES,Kb [2] [nM],ED50 [1] [mg/kg]
O=C(CCc1ccncc1)NNC(=O)N1Cc2ccccc2Oc2ccc(Cl)cc21,316,6.8
O=C(NNC(=O)C(F)(F)C(O)c1ccccn1)N1Cc2ccccc2Oc2ccc(Cl)cc21 (stereo not drawn),31.6,9.1
